Drawing on ChEMBL document CHEMBL5107950, “Structure-based design of haloperidol analogues as inhibitors of acetyltransferase Eis from Mycobacterium tuberculosis to overcome kanamycin resistance” (RSC Med Chem, 2021), this text covers MIC and Activity for 34 compounds.

The test system of assay [1] is Mycobacterium tuberculosis variant bovis. Nature of the assay: Antibacterial activity against Mycobacterium bovis BCG ATCC 35734 assessed as inhibition of bacterial growth incubated upto 3 weeks hrs by resazurin dye based double-dilution method. The format is functional. The settings on record: BCG ATCC 35734, 504 h. Summed up:
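Double-dilution broth MIC. Media: M. smegmatis, Mueller-Hinton; M. abscessus, 7H9 + 0.05% Tween80 + 0.4% glycerol; mc²6230, 7H9 + 0.05% tyloxapol, 0.5% glycerol, 10% OADC, 0.2% casamino acids, 24 µg/mL pantothenate; other mycobacteria, 7H9 + 0.05% Tween80, 0.4% glycerol, 10% ADC. Inoculum from agar set to 0.5 McFarland, then diluted 1:100.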
On the technique in general: The colour change of resazurin is a common sign of viable cells or microbes.

For assay [2] the test system is unchanged. The experiment in a line: Synergistic antibacterial activity against Mycobacterium bovis BCG ATCC 35734 in presence of spectinomycin by checkerboard assay. The format is functional, organism-based. Summed up:
(§1)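 Checkerboard in 96-well plates. Antibiotic two-fold serially diluted along columns, haloperidol derivative two-fold along rows. Bacteria prepared as for the MIC determination. MICs alone and in combination used to calculate FICI. At least duplicate independent trials.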

For assay [3] the test system is unchanged. Nature of the assay: Antibacterial activity against Mycobacterium bovis BCG ATCC 35734 in presence of clarithromycin by checkerboard assay. Type of assay: functional, organism-based. The gist of the method: as §1
For assay [4] the test system is unchanged. The experiment in a line: Antibacterial activity against Mycobacterium bovis BCG ATCC 35734 in presence of clofazimine by checkerboard assay. Type of assay: functional, organism-based. The gist of the method: as §1

Values after ≈ are worked out from the molar mass of the structure shown. Active and inactive are the calls of the source. No cut-off for these calls is given here.

On to `O=C(CN1CCC(O)(c2ccc(Cl)cc2)CC1)c1ccc(F)cc1`, for which the MIC in assay [1] is greater than 62.5 µM.

Consider `O=C(CCCN1CCC(O)(c2ccc(F)cc2)CC1)c1ccc(Cl)cc1`, for which, in assay [1], the MIC was greater than 62.5 µM. In addition, the outcome in assay [2], in assay [3] and in assay [4] was Active.

Consider `CCc1ccc(C(=O)CCCN2CCC(O)(c3ccc(Cl)cc3)CC2)cc1`, for which the MIC in assay [1] amounted to 2 µM (≈ 0.772 µg/mL).

As for `O=C(CCCN1CCC(O)(c2ccc(F)cc2)CC1)c1ccc(Br)cc1`, in assay [1], the MIC came out at 62.5 µM (≈ 26.3 µg/mL).

Take `O=C(CCCN1CCC(c2ccc(Cl)cc2)CC1)c1ccc(F)cc1`: the MIC in assay [1] worked out at 62.5 µM (≈ 22.5 µg/mL).

As to `CC(=O)CCCN1CCC(O)(c2ccc(Cl)cc2)CC1`, in assay [1], the MIC is greater than 62.5 µM.

On to `CC(C)(C)c1ccc(C(=O)CCCN2CCC(O)(c3ccc(Br)cc3)CC2)cc1`, for which the MIC in assay [1] was found to be 3.9 µM (≈ 1.79 µg/mL).

As to `O=C(CCCN1CCC(O)(c2ccc(F)cc2)CC1)c1ccc(F)cc1`, the minimum inhibitory concentration (MIC) in assay [1] was greater than 62.5 µM.

`NNC(=O)c1ccncc1` [ISONIAZID]: the MIC in assay [1] is no more than 1 µM.

In the case of `O=C(CCCN1CCC(O)(c2ccc(Br)cc2)CC1)c1ccc(F)cc1` [BROMPERIDOL], in assay [1], the MIC stood at 62.5 µM (≈ 26.3 µg/mL).

For the compound `O=C(CCCN1CCC(O)(c2ccc(Cl)cc2)CC1)c1ccc(Br)cc1`, the MIC in assay [1] was greater than 62.5 µM.

As for `CC(C)c1ccc(C(=O)CCCN2CCC(O)(c3ccc(Cl)cc3)CC2)cc1`, the MIC in assay [1] amounted to 1 µM (≈ 0.4 µg/mL).

As to `Cc1ccc(C(=O)CCCN2CCC(O)(c3ccc(Cl)cc3)CC2)cc1`, the MIC in assay [1] stood at 15.6 µM (≈ 5.8 µg/mL).

For the compound `O=C(CCCN1CCC(O)(c2ccc(Br)cc2)CC1)c1ccc(Br)cc1`, the MIC in assay [1] was greater than 62.5 µM.

Consider `COc1ccc(C(=O)CCCN2CCC(O)(c3ccc(Cl)cc3)CC2)cc1`, for which the MIC in assay [1] was greater than 62.5 µM.

On to `O=C(CCCN1CCC(O)(c2ccc(Cl)cc2)CC1)c1ccccc1`, for which the MIC in assay [1] stood at 62.5 µM (≈ 22.4 µg/mL).

For the compound `O=C(CCCN1CCC(O)(c2ccc(Cl)cc2)CC1)c1ccc(Cl)cc1` [CHLOROHALOPERIDOL], the MIC in assay [1] stood at 62.5 µM (≈ 24.5 µg/mL). In addition, the result in assay [2], in assay [3] and in assay [4] was Active.

In the case of `COc1ccc(C(=O)CCCN2CCC(O)(c3ccc(Br)cc3)CC2)cc1`, the MIC in assay [1] came to 62.5 µM (≈ 27 µg/mL).

Turning to `O=C(CCCN1CC=C(c2ccc(Cl)cc2)CC1)c1ccc(F)cc1`, the MIC in assay [1] is 15.6 µM (≈ 5.58 µg/mL).

For the compound `Fc1ccc(OCCCN2CCC(c3ccccc3)CC2)cc1`, in assay [1], the MIC is greater than 62.5 µM.

Turning to `O=C(CCCN1CCC(O)(c2ccccc2)CC1)c1ccc(F)cc1`, the MIC in assay [1] is greater than 62.5 µM.

Regarding `CC1CC(C)CN(CCCOc2ccc(F)cc2)C1` (stereo not drawn), in assay [1], the MIC came to 15.6 µM (≈ 4.14 µg/mL).

As for `COc1ccc(C(=O)CCCN2CCC(O)(c3ccc(F)cc3)CC2)cc1`, in assay [1], the MIC is greater than 62.5 µM.

With `O=C(CCCN1CCCCC1)c1ccc(F)cc1` [PRIMAPERONE], the MIC in assay [1] was greater than 62.5 µM.

As to `O=C(CCCN1CCC(O)(c2ccc(Br)cc2)CC1)c1ccccc1`, in assay [1], the MIC is greater than 62.5 µM.

On to `Cc1ccc(S(=O)(=O)N2CCC(O)(c3ccc(Cl)cc3)CC2)cc1`, for which, in assay [1], the MIC is greater than 62.5 µM.

As for `O=C(CCCN1CCC(O)(c2ccc(Cl)cc2)CC1)c1ccc(F)cc1` [HALOPERIDOL], the MIC in assay [1] is 62.5 µM (≈ 23.5 µg/mL).

On to `CC(C)(C)c1ccc(C(=O)CCCN2CCC(O)(c3ccc(F)cc3)CC2)cc1`, for which the MIC in assay [1] amounted to 15.6 µM (≈ 6.2 µg/mL).

Consider `CC1CCCCN1CCCOc1ccc(F)cc1` (stereo not drawn), for which the MIC in assay [1] stood at 3.9 µM (≈ 0.98 µg/mL).

Regarding `O=C(CCCN1CCC(O)CC1)c1ccc(F)cc1`, the MIC in assay [1] is greater than 62.5 µM.

Regarding `O=C(CCCN1CCC(O)(c2ccc(F)cc2)CC1)c1ccccc1`, the MIC in assay [1] was greater than 62.5 µM.

In the case of `CC(C)(C)c1ccc(C(=O)CCCN2CCC(O)(c3ccc(Cl)cc3)CC2)cc1`, the MIC in assay [1] came out at 3.9 µM (≈ 1.61 µg/mL).

As for `CC1CC(C)CN(CCCC(=O)c2ccc(C(C)(C)C)cc2)C1` (stereo not drawn), in assay [1], the MIC turned out to be 31.3 µM (≈ 9.88 µg/mL).

For the compound `O=C(CCCN1CCC(O)(c2ccc(Br)cc2)CC1)c1ccc(Cl)cc1`, the MIC in assay [1] turned out to be 15.6 µM (≈ 6.81 µg/mL). Besides, the result in assay [2], in assay [3] and in assay [4] was Active.

By MIC is commonly meant the least concentration at which growth counts as inhibited.
